As a reminder, the EC50 is the concentration needed to bring the measured effect to its halfway point. The logD is the decadic logarithm of the distribution of all forms, ionised or not, between an organic phase and buffer at a given pH. Higher therefore signals a more lipophilic compound.

The source made the active and inactive calls. The calls are words filed in the database; no cut-off is given here.

Results on three compounds are retold here after ChEMBL document CHEMBL4715787, “Radiofluorinated N-Octanoyl Dopamine ([F]F-NOD) as a Tool To Study Tissue Distribution and Elimination of NOD in Vitro and in Vivo” (J Med Chem, 2016).

Data set [1] concerns the target T1, Catechol O-methyltransferase (Homo sapiens, UniProt P21964).
T1 sequence (P21964 whole entry): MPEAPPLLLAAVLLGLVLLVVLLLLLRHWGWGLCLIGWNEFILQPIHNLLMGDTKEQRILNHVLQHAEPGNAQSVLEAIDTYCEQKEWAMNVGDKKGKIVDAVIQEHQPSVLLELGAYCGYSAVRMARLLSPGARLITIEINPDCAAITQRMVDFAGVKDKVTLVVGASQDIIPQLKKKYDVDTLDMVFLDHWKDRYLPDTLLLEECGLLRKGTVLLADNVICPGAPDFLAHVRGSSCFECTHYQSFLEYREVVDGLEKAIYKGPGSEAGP
The data set is described as follows: Substrate activity at COMT (unknown origin) assessed as N-(2-Fluoro-4,5-dimethoxyphenethyl)octanamide formation in presence of cofactor SAM at 180 mins by HPLC analysis. The data set is classed as ADME. Conditions: 3 h. In short, it runs like this:
(§1)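 COMT reaction for lipophilic substrates: Tris buffer pH 8.0 with MgCl2 and dithiothreitol, 10 µL Tween20, 300 nmol SAM, 300 nmol substrate (from 100 mM ethanol stock), 75 units COMT in 1% BSA, 37 °C for 2–4 h. Cooled on ice, centrifuged, CHCl3-extracted, residue in 1:1 MeCN/water analysed by HPLC against methylated references.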

In data set [2] the test system is HUVEC. The data set is described as follows: Antiinflammatory activity in HUVEC assessed as inhibition of TNFalpha-stimulated VCAM1 expression at higher concentration measured after overnight incubation by Western blot analysis. The data set is classed as functional, cell-based. Conditions: Homo sapiens. An outline of the steps:
(§2)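 Primary HUVEC (from fresh umbilical cord, endothelial growth medium with 2% FBS, used at 80–90% confluence) treated with compound; VCAM-1 read-out under TNFα stimulation. Lysates in Triton/deoxycholate buffer; 15 µg protein resolved on 10% SDS-PAGE, semidry-blotted to PVDF, probed overnight at 4 °C for VCAM-1 or HO-1, visualized by ECL. Blots stripped and reprobed for β-actin as loading control.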

Data set [3] relates to HUVEC. In words: Antiinflammatory activity in HUVEC assessed as inhibition of TNFalpha-stimulated VCAM1 expression at lower concentration measured after overnight incubation by Western blot analysis. Format: functional, cell-based. Conditions: Homo sapiens. An outline of the steps: as §2
A general note: A western blot detects proteins with antibodies after separation by electrophoresis.

The target of data set [4] is T2, Nuclear factor erythroid 2-related factor 2 (Homo sapiens) (UniProt Q16236).
T2 sequence (whole entry): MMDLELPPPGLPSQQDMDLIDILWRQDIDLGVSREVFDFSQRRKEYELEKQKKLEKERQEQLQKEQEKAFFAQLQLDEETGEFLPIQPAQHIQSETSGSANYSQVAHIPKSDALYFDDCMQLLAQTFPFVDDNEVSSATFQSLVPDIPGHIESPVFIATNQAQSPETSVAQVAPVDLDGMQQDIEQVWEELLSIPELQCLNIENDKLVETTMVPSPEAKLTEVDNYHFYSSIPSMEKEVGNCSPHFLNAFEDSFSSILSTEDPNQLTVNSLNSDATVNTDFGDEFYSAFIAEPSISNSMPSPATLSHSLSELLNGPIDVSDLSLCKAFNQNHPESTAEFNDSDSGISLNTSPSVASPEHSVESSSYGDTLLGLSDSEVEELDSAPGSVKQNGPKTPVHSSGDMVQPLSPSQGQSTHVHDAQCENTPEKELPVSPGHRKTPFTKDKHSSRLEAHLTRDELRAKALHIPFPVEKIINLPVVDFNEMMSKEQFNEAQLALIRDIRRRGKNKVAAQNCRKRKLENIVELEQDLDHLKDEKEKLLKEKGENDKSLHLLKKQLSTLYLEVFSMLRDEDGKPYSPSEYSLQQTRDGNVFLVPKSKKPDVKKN
In words: Activation of NRF2 in HUVEC assessed as induction of HO1 expression at lower concentration measured after overnight incubation by Western blot analysis. Format: tissue-based. In short, it runs like this: as §2

In data set [5] the target is T2, Nuclear factor erythroid 2-related factor 2 (Homo sapiens). The data set is described as follows: Activation of NRF2 in HUVEC assessed as induction of HO1 expression at higher concentration measured after overnight incubation by Western blot analysis. The data set is classed as tissue-based. Conditions: filed as activator. In short, it runs like this:
as §2

Data set [6] is described as follows: Redox activity of compound assessed as quenching of luminescence by horseradish peroxidase coupled luminol assay. The data set is classed as physicochemical. In short, it runs like this:
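Peroxidase-luminol chemiluminescence: serial dilutions in water added to mix of 2.5 mM luminol, 0.9 mM p-coumaric acid and H2O2, with HRP; quenching read immediately on a plate reader. Expressed relative to compound-free control; at least three independent measurements per concentration; EC50 from concentration–response; ANOVA with LSD post-hoc.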

The target of data set [7] is Transient receptor potential cation channel subfamily V member 1 (Rattus norvegicus) (UniProt O35433). In words: (§3) Activation of rat TRPV1 transfected in HEK293 cells assessed as increase in calcium influx in presence of capsaicin by FURA-2-AM dye based fluorescence assay. Conditions: filed as activator. Format: cell-based. An outline of the steps:
(§4)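 HEK293 transiently transfected with rat TRPV1, imaged 48 h later in HEPES-buffered extracellular solution (1.8 mM CaCl2) after 1 µM FURA-2AM loading. 340/380 nm excitation ratio at 510 nm, sampled at 0.5 Hz. Compound applied at several concentrations, then 10 µM capsaicin after washout to mark transfected cells. Peak minus baseline; each coverslip one experiment, n = 3–13; two-way ANOVA.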

The target in data set [8] is Transient receptor potential cation channel subfamily V member 1 (Rattus norvegicus, UniProt O35433). The description is as §3. Format: cell-based. In short, it runs like this: as §4
Data set [9] has as its system HUVEC. The data set is described as follows: Protection against cold inflicted injury in HUVEC assessed as 25 to 100 uM pretreated for 2 hrs followed by washout and subsequent incubation for 20 hrs at 4 degC by LDH assay. The data set is classed as functional, cell-based. Conditions: Homo sapiens, dose 25-100 µM.
Data set [10] in a line: Drug distribution in Lewis rat bone assessed as standard uptake value at 4.8 to 13.2 MBq measured after 120 mins. The data set is classed as ADME, tissue-based, Bone element. Conditions: in vivo, 2 h, dose 4.8-13.2 MBq.
Data set [11] can be described thus: Drug distribution in Lewis rat bladder assessed as standard uptake value at 4.8 to 13.2 MBq measured after 120 mins. The data set is classed as ADME, tissue-based, Urinary bladder. Conditions: in vivo, 2 h, dose 4.8-13.2 MBq.
A short description of data set [12]: Drug accumulation in Lewis rat bone at 4.8 to 13.2 MBq measured after 60 mins by PET imaging analysis. Format: ADME, tissue-based, Bone element. Conditions: in vivo, 1 h, dose 4.8-13.2 MBq.
The nature of data set [13]: Drug distribution in Lewis rat liver assessed as standard uptake value at 4.8 to 13.2 MBq measured at 8 min by PET imaging analysis. Conditions: in vivo, dose 4.8-13.2 MBq. Format: ADME, tissue-based.
Data set [14] in a line: Drug distribution in Lewis rat bladder at 4.8 to 13.2 MBq measured within 30 mins by PET imaging. The data set is classed as ADME, tissue-based, Urinary bladder. Conditions: in vivo, 0.5 h, dose 4.8-13.2 MBq.
The nature of data set [15]: Drug distribution in Lewis rat kidney assessed as standard uptake value at 4.8 to 13.2 MBq observed between 5 to 10 mins by PET imaging analysis. Format: ADME, tissue-based. Conditions: in vivo, dose lower 4.8 MBq, time lower 5 min, dose upper 13.2 MBq, time upper 10 min.
A short description of data set [16]: Drug uptake in human HUVEC lysate extracts assessed as retention time incubated for 120 mins by HPLC analysis. The data set is classed as ADME, subcellular. Conditions: 2 h. An outline of the steps:
(§5)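 HUVEC incubated with ~450 kBq 18F tracer per well in 1 mL medium at 37 °C, normal atmosphere, for up to 120 min. Supernatant collected, cells washed 3× with PBS, lysed and scraped for gamma counting; associated activity expressed as % of applied dose. Lysate extracts analysed by radio-HPLC; three independent experiments, mean ± SD.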

Data set [17] can be described thus: Drug transport in HUVEC assessed as cell association incubated for 120 mins by HPLC analysis. Format: ADME, tissue-based. Conditions: human, 2 h, in the assay text read “by gamma counting” for “by HPLC analysis”. An outline of the steps: as §5
Data set [18] is described as follows: Metabolic stability of compound in rat plasma assessed as compound recovery rate measured after 120 mins by radio-HPLC analysis. Format: ADME, cell-free. Conditions: read-out: Drug recovery. An outline of the steps: (§6)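 18F tracer in PBS/3% EtOH (100 µL) shaken with rat plasma (200 µL) at 37 °C for 120 min. Samples at 30, 60, 120 min deproteinized with equal volume acetonitrile at 0 °C; supernatant analysed by radio-TLC and radio-HPLC for radiochemical purity and recovery.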

Data set [19] is described as follows: Metabolic stability of compound in rat plasma assessed as radiochemical purity measured after 120 mins by radio-HPLC analysis. Format: ADME, cell-free. Conditions: read-out: Stabilty. In short, it runs like this:
as §6

The nature of data set [20]: Lipophilicity, log D of compound in n-octanol and phosphate buffered saline at pH 7.5 by shake flask method. Format: physicochemical. An outline of the steps: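 Shake-flask partition of the 18F tracer between n-octanol and PBS at pH 7.5, following OECD guideline; n = 3.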
Data set [21] concerns the target T1, Catechol O-methyltransferase. The data set is described as follows: Substrate activity at COMT (unknown origin) assessed as N-(4-Hydroxy-3-methoxyphenethyl)octanamide formation in presence of cofactor SAM at 180 mins by HPLC analysis. The data set is classed as ADME. Conditions: 3 h. An outline of the steps:
as §1

Sequence of Transient receptor potential cation channel subfamily V member 1 (Rattus norvegicus) (O35433 whole entry): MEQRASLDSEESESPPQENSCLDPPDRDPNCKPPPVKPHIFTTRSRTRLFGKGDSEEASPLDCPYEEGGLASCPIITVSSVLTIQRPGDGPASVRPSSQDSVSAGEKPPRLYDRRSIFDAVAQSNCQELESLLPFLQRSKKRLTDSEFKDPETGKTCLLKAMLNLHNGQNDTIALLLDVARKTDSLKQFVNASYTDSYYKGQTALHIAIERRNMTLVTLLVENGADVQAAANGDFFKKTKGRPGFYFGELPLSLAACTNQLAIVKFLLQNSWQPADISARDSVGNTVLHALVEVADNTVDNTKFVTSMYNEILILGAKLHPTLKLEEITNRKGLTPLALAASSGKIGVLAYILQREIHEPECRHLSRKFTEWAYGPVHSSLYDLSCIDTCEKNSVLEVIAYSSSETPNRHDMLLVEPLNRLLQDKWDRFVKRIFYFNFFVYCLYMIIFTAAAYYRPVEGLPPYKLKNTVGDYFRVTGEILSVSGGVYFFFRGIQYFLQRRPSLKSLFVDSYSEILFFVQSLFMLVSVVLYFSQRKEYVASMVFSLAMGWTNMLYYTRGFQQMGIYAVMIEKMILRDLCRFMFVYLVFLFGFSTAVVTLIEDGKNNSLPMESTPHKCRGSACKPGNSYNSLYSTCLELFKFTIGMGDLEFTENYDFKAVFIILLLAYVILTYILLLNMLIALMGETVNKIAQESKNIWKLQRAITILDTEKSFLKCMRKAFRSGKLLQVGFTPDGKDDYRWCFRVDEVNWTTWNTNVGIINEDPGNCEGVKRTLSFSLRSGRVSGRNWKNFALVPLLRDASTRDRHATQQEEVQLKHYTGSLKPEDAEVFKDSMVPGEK
Sequence of Transient receptor potential cation channel subfamily V member 1 (O35433 whole entry): as above

Consider `CCCCCCCC(=O)NCCc1cc(O)c(O)cc1F`, for which the Drug metabolism entry in data set [1] is given as “Metabolite_Detected”. Moreover, the result (in the data set with HUVEC [2]; in data set [5]; in the data set on HUVEC [9]) was Active. In addition, the result (in the data set with HUVEC [3]; in [4]) was inactive. The figures for the EC50 in data set [6] and in data set [8] were 32.6 µM and 45.9 µM, respectively. The Activity entry in data set [7] was “Dose-dependent effect”.

Take `CCCCCCCC(=O)NCCc1cc(O)c(O)cc1[18F]`: the SUV in data set [10] worked out at 9.8 g/mL; in data set [11] it was 38.5 g/mL; in [13], 21 g/mL; in data set [15], 8 g/mL. The Drug uptake entry in data set [12] and in data set [14] was “Active” each time. Besides, in [16], the Retention_time came out at 4.07 min. For the same compound, the Drug transport in [17] is 0.14 %ID. Further, the remaining at 2 h in [18] is 77%; in data set [19] it was no less than 98%. Moreover, the logD in data set [20] was found to be 3.35.

For `CCCCCCCC(=O)NCCc1ccc(O)c(O)c1`, the Drug metabolism result in data set [21] is on record as “Metabolite_Detected”. Besides, the outcome (in the data set with HUVEC [2]; in data set [5]; with HUVEC [9]) was Active. Besides, the concentration for a half-maximal effect (EC50) stood at 12.1 µM in [6] and 7.1 µM in data set [8]. Also, the Activity result in data set [7] was “Dose-dependent effect”.
